Data on one molecule can be found in ChEMBL document CHEMBL4680077, “Differentiation of skeletal osteogenic progenitor cells to osteoblasts with 3,4-diarylbenzopyran based amide derivatives: Novel osteogenic agents” (Eur J Med Chem, 2016).

Data set [1] is described as follows: Acute toxicity in Swiss albino mouse assessed as body weight at 50 mg/kg, po observed on day 1 (reference value: 20.38 +/- 0.24 g). The data set is classed as organism-based. Particulars: in vivo, 24 h, time 1 day.
Data set [2] is described as follows: Elimination rate constant in Sprague-Dawley rat at 1 mg/kg, iv measured upto 24 hrs by LC-MS/MS analysis. The class given is ADME, organism-based. As to conditions: in vivo.
Data set [3] is described as follows: Acute toxicity in Swiss albino mouse assessed as eosinophil count at 5 mg/kg, po measured after 7 days (reference value: 6.34 +/- 1.04 %). The class given is organism-based. As to conditions: in vivo, 168 h, time 7 day.
Data set [4] in a line: Acute toxicity in Swiss albino mouse assessed as basophil count at 300 mg/kg, po measured after 7 days (reference value: 1.50 +/- 0.29 %). The data set is classed as organism-based. As to conditions: in vivo, 168 h, time 7 day.
The nature of data set [5]: Acute toxicity in Swiss albino mouse assessed as RBC count at 300 mg/kg, po measured after 7 days (Rvb =6.0 +/- 0.28 million/mm3). The data set is classed as organism-based. As to conditions: in vivo, 168 h, time 7 day.
In another data set the test system is Calvarial osteoblast. The data set is described as follows: Induction of osteoblast differentiation in mouse calvarial osteoblast assessed as increase in mineralization nodules at 1 pM incubated for 15 days by alizarin-red S dye based colorimetric analysis. The class given is functional, cell-based. Particulars: time 15.0 day. An outline of the steps:
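Calvarial osteoblasts were seeded at 2×10³ cells/well in differentiation medium (10 mM β-glycerophosphate, ascorbic acid) and cultured ± 1 pM with medium changed every 48 h. Cells were fixed in 4% formaldehyde and stained with 40 mM alizarin red S. Dye was extracted in 10% acetic acid at 85 °C, neutralized with ammonium hydroxide and read at 405 nm. n = 3.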

A short description of data set [6]: Acute toxicity in Swiss albino mouse assessed as relative kidney weight at 1000 mg/kg, po measured after 7 days (reference value: 1.25 +/- 0.08 %). The class given is organism-based. As to conditions: in vivo, 168 h, time 7 day.
Data set [7] in a line: Toxicity in ovariectomized BALB/c mouse assessed as uterine estrogenicity by measuring uterine weights at 1 to 10 mg/kg, po administered for 30 days and measured on day 30. The class given is organism-based. As to conditions: in vivo, 720 h, dose 1-10 mg/kg, time 30 day. An outline of the steps:
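Six-to-eight-week-old balb/c mice (n = 10) were ovariectomized and dosed orally for 30 consecutive days: test agent at 1 or 10 mg kg-1 day-1, or 17β-E2 at 0.01 mg kg-1 day-1. Uterine weights were recorded and compared with the Ovx vehicle group; mean ± SEM.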

Data set [8] in a line: Acute toxicity in Swiss albino mouse assessed as ALKP level at 1000 mg/kg, po measured after 7 days (reference value: 379.25 +/- 27.08 U/L). The data set is classed as organism-based. As to conditions: in vivo, 168 h, time 7 day.
Data set [9] is described as follows: Acute toxicity in Swiss albino mouse assessed as absolute kidney weight at 1000 mg/kg, po measured after 7 days (reference value: 0.29 +/- 0.02 g). Particulars: in vivo, 168 h, time 7 day. The class given is organism-based.
Data set [10] can be described thus: Acute toxicity in Swiss albino mouse assessed as absolute spleen weight at 5 mg/kg, po measured after 7 days (reference value: 0.17 +/- 0.03 g). The class given is organism-based. As to conditions: in vivo, 168 h, time 7 day.
Data set [11] is described as follows: Acute toxicity in Swiss albino mouse assessed as body weight at 300 mg/kg, po observed on day 1 (reference value: 20.38 +/- 0.24 g). The class given is organism-based. Particulars: in vivo, 24 h, time 1 day.
Data set [12] has as its system Mus musculus. The data set is described as follows: In vivo osteogenic activity in ovariectomized BALB/c mouse assessed as increase in trabecular number at 1 to 10 mg/kg, po via gavage administered for 1 month by microCT imaging analysis. As to conditions: dose 1-10 mg/kg, time 1.0 months. The data set is classed as functional, organism-based. The essentials: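 Ovariectomized female balb/c mice, 8 weeks old, 10 per group, received 1.0 or 10.0 mg kg-1 once daily by oral gavage (gum acacia vehicle) for 4 weeks, alongside sham and Ovx vehicle groups. Femurs were scanned by microCT. BV/TV, Tb.N and Tb.Sp were derived by the mean intercept length method. Mean ± SE.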

The nature of data set [13]: Acute toxicity in Swiss albino mouse assessed as absolute lung weight at 300 mg/kg, po measured after 7 days (reference value: 0.16 +/- 0.01 g). The class given is organism-based. Particulars: in vivo, 168 h, time 7 day.
Data set [14] can be described thus: Acute toxicity in Swiss albino mouse assessed as absolute spleen weight at 1000 mg/kg, po measured after 7 days (reference value: 0.17 +/- 0.03 g). The data set is classed as organism-based. Particulars: in vivo, 168 h, time 7 day.
Data set [15] is described as follows: Acute toxicity in Swiss albino mouse assessed as reduced GSH level at 1000 mg/kg, po measured after 7 days (reference value: 18.20 +/- 1.56 ug/mg of protein). The class given is organism-based. As to conditions: in vivo, 168 h, time 7 day.
Data set [16] can be described thus: Acute toxicity in Swiss albino mouse assessed as absolute uterus weight at 50 mg/kg, po measured after 7 days (reference value: 0.27+/- 0.07 g). The data set is classed as organism-based. Particulars: in vivo, 168 h, time 7 day.
Data set [17] in a line: Acute toxicity in Swiss albino mouse assessed as serum protein level at 50 mg/kg, po measured after 7 days (reference value: 0.66 +/- 0.01 mg/ml). The data set is classed as organism-based. As to conditions: in vivo, 168 h, time 7 day.
A short description of data set [18]: Acute toxicity in Swiss albino mouse assessed as observational changes at 5 to 1000 mg/kg, po measured after 7 days. The data set is classed as organism-based. Particulars: in vivo, 168 h, dose 5-1000 mg/kg, time 7 day. The essentials:
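Acute oral toxicity per OECD guidelines 420, 423 and 425. Swiss albino mice received a single oral dose at 5, 50, 300 or 1000 mg kg1 body weight, with vehicle controls. Animals were watched for morbidity, mortality and observational changes over 7 days. Tail-vein blood was then taken for hematology and serum biochemistry. Organs were inspected at sacrifice. n = 6 per group.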

In data set [19] the test system is Mus musculus. The data set can be described thus: In vivo osteogenic activity in ovariectomized BALB/c mouse assessed as decrease in serum OCN at 1 to 10 mg/kg, po via gavage administered for 30 days. The data set is classed as functional, organism-based. As to conditions: dose 1-10 mg/kg, time 30.0 day. An outline of the steps: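 Eight-week-old female balb/c mice were ovariectomized and dosed once daily by oral gavage at 1 or 10 mg kg-1 in vehicle (gum acacia in water) for 30 days; sham and Ovx vehicle groups served as controls. Serum CTx and osteocalcin were assayed in duplicate. n = 10 per group; mean ± SEM.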

Data set [20] is described as follows: Acute toxicity in Swiss albino mouse assessed as relative ovary weight at 300 mg/kg, po measured after 7 days (reference value: 0.07 +/- 0.02 %). The class given is organism-based. Particulars: in vivo, 168 h, time 7 day.

Calls of active or inactive are those of the source. No cut-off for these calls is given here.

On to `CCCCN(C)C(=O)CCCCOc1ccc([C@H]2c3ccc(OC)cc3OC(C)(C)[C@@H]2c2ccccc2)cc1`, for which the Activity was 20.38 g in data set [1]; 8.35% in data set [3]; 1.25% in data set [4]; 7.31 million/mm3 in data set [5]; 1.44% in data set [6]; “Non-Toxic” in data set [7]. Besides, the Activity in data set [8] turned out to be 378.12 U/L; in [9] it was 0.29 g; in [10], 0.11 g; in data set [11] it was 19.61 g; in [13], 0.17 g; in data set [14], 0.1 g. Besides, the Activity in [15] is 13.98 µg/mg; in data set [16], 0.24 g; in data set [17], 0.74 mg/mL; in data set [18] it was “Non-Toxic”; in data set [20] it was 0.29%. The molecule also gave a k el at 24 h in [2] of 5.47e-05 s⁻¹. Moreover, the result in the data set on Calvarial osteoblast, with Mus musculus [12] and in the data set on Mus musculus [19] was Active.
